Test results taken from BindingDB's records for doi:10.1021/jm00350a002 (1982).

Target: T1, Cytochrome P450 2B1 (Rattus norvegicus, UniProt P00176)
T1 sequence (P00176 whole entry): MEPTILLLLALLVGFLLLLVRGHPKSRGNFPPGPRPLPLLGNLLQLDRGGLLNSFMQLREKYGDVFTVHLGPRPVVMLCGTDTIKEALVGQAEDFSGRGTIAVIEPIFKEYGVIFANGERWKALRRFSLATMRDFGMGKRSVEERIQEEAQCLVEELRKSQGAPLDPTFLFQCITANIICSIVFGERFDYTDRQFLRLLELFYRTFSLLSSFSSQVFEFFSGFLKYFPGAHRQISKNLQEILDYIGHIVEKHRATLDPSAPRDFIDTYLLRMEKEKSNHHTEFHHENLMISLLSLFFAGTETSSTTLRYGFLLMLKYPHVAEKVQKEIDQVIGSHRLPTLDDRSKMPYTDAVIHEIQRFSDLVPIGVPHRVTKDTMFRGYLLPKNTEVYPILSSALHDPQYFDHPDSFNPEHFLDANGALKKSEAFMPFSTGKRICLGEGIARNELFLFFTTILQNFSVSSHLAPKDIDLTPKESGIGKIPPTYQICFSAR
Test: Inhibitory potency to aminopyrine N-demethylase activity (P450) in hepatic microsomes from phenobarbitone-induced rats.
Procedure, shortened: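 Microsomes (105000g pellet) from livers of male Wistar rats (100–150 g) given phenobarbitone ip on consecutive days. A 3.0 mL mix in 0.1 M K phosphate, pH 7.4, held aminopyrine 1.61 μmol, NADPH-generating system, semicarbazide and 5.6 mg protein, run 15 min. Formaldehyde was read by Nash/Hantzsch. Inhibitor went in DMSO or 0.07 M HCl, with solvent in controls. I50 came from seven concentrations.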

Compound	IC50
ClCc1nc2ccccc2[nH]1	141 µM
CCCCC(=O)Nc1ccc2nc(C)[nH]c2c1	417 µM
Fc1ccc2[nH]cnc2c1	437 µM
NCc1nc2ccccc2[nH]1	457 µM
CCc1nc2ccc(C)cc2[nH]1	269 µM
Cc1cccc2[nH]cnc12	525 µM
c1ccc2[nH]c(C3CC3)nc2c1	251 µM
FC(F)(F)c1nc2ccccc2[nH]1	257 µM
CC(C)(C)c1nc2ccccc2[nH]1	302 µM
CC(=O)Nc1ccc2nc(C)[nH]c2c1	1260 µM
CC(=O)Nc1cc(Cl)cc2[nH]c(C)nc12	309 µM
CC(C)c1nc2ccccc2[nH]1	537 µM
Cc1ccc2nc(C)[nH]c2c1	479 µM
O=[N+]([O-])c1cccc2[nH]cnc12	468 µM
Cc1nc2cc(NC(=O)c3ccccc3)ccc2[nH]1	302 µM
O=[N+]([O-])c1ccc2[nH]cnc2c1 [5-Nitro-1H-benzoimidazole]	309 µM
Cc1ccc2[nH]cnc2c1 [5-methyl-1H-benzimidazole]	575 µM

The remaining molecules from weak to strong by IC50, led by results:

IC50	Compound
251 µM	Cc1nc2c(C)c(C)ccc2[nH]1
219 µM	Cc1nc2ccc([N+](=O)[O-])cc2[nH]1
200 µM	c1cncc(-c2nc3ccccc3[nH]2)c1
158 µM	OC(c1ccccc1)c1nc2ccccc2[nH]1 (stereo not drawn)
158 µM	CCCCCc1nc2cc(NC(C)=O)ccc2[nH]1
158 µM	CC(C)Cc1nc2ccccc2[nH]1
158 µM	Clc1ccc2[nH]cnc2c1
151 µM	Cc1nc2cc(Cl)ccc2[nH]1
129 µM	O=[N+]([O-])c1cc(Cl)cc2[nH]cnc12
120 µM	CCCCc1nc2ccccc2[nH]1
110 µM	CCCc1nc2cc(C)c(C)cc2[nH]1
